Experimental data of several laboratories.
Lines come from different studies, so protocols differ.
SIGMAR1: Sigma non-opioid intracellular receptor 1 (SIGMAR1, Cavia porcellus, UniProt Q60492)
TMEM97: Sigma intracellular receptor 2 (TMEM97, Homo sapiens, UniProt Q5BJF2)
CHRM3: Muscarinic acetylcholine receptor M3 (CHRM3, Homo sapiens, UniProt P20309)
lecB: Fucose-binding lectin PA-IIL (lecB, Pseudomonas aeruginosa, UniProt Q9HYN5)

SMILES	target	test	setting	Ki [nM]
CC1=NC2(CCN(C)CC2)C(=O)N(c2c(C)cccc2C)C1=O	SIGMAR1	cell-free assay	–	8
COc1cc2c(cc1OC)CN(CCc1ccc(NC(=O)c3cccc4c(=O)c5cccc(OC)c5[nH]c34)cc1)CC2	TMEM97	ligand displacement, radioligand	–	77
C[C@H](N)Cn1ncc2ccc3c(c21)CCCO3	5-hydroxytryptamine receptor 1B (Htr1b, Rattus norvegicus, UniProt P28564)	ligand displacement, radioligand	–	5570
CN1CCN(C2=Nc3ccccc3Oc3ccc(Cl)cc32)CC1	TMEM97	ligand displacement, radioligand	–	3460
NC1C(O)C(O)C(O)C1O (stereo not drawn)	Alpha-mannosidase 2 (Drosophila melanogaster, UniProt Q24451)	enzyme activity, inhibitor, fluorescence	–	100000
Cc1ncc(C)n2nc(/C=C/c3nc(N4CCCC4)cc(N4CCOCC4)n3)nc12	cAMP and cAMP-inhibited cGMP 3',5'-cyclic phosphodiesterase 10A (Pde10a, Rattus norvegicus, UniProt Q9QYJ6)	enzyme activity, inhibitor, TR-FRET	–	0.59
Cc1cc(N2CCNCC2)nc2ccccc12	CHRM3	ligand displacement, radioligand	cell membranes	31600
CC(C)C[C@H](NC(=O)CNC(=O)[C@H](C)NC(=O)c1ccc(S(=O)(=O)NC[C@H]2O[C@@H](C)[C@@H](O)[C@@H](O)[C@@H]2O)cc1)C(=O)N[C@@H](C)C(=O)NC[C@@H]1CCN(c2cc3c(cc2F)c(=O)c(C(=O)O)cn3C2CC2)C1	lecB	ligand displacement, FP	–	1760
CN1[C@@H]2CC[C@H]1C[C@@H](OC(c1ccccc1)c1ccccc1)C2	TMEM97	ligand displacement, radioligand	–	63.7
CC(C)C[C@H](NC(=O)CNC(=O)[C@H](C)NC(=O)c1ccc(S(=O)(=O)NC[C@H]2O[C@@H](C)[C@@H](O)[C@@H](O)[C@@H]2O)cc1)C(=O)N[C@@H](C)C(=O)N1CCN(c2cc3c(cc2F)c(=O)c(C(=O)O)cn3C2CC2)CC1	lecB	ligand displacement, FP	–	1920
CN(C)CCCN1c2ccccc2CCc2ccc(Cl)cc21	TMEM97	ligand displacement, radioligand	–	200
CC(C)[C@@H](Nc1nc(Cl)nc2c1ncn2[C@H]1[C@H](O)[C@H](O)[C@]2(CN=[N+]=[N-])C[C@H]12)C1CC1	Alpha-2B adrenergic receptor (ADRA2B, Homo sapiens, UniProt P18089)	ligand displacement, radioligand	–	> 7300
CCN(CC)CCNC(=O)c1ccc(F)cc1	SIGMAR1	ligand displacement, radioligand	cell membranes	8900
COCCCN1CCN(c2ccccc2OC)CC1	Alpha-1D adrenergic receptor (ADRA1D, Homo sapiens, UniProt P25100)	cell-free assay	–	170
Cn1cc(-c2cccc(N3CCc4c(sc5c4CC(C)(C)C5)C3=O)c2CO)cc(Nc2ccncn2)c1=O	Ephrin type-A receptor 7 (EPHA7, Homo sapiens, UniProt Q15375)	cell-free assay	–	548
c1cc(N2CCNCC2)c2cc[nH]c2c1	CHRM3	ligand displacement, radioligand	cell membranes	> 31600
CC(C)[C@]1(O)[C@H](O)[C@@H]2O[C@]23[C@]2(O[C@H]2C[C@H]2C4=C(CC[C@@]23C)C(=O)OC4)[C@@H]1O	dCTP pyrophosphatase 1 (Homo sapiens, UniProt Q9H773)	enzyme activity, inhibitor	–	85000
CCN(CC)CCO[C@H]1CC[C@@]2(C)C(=CC[C@@H]3[C@@H]2CC[C@]2(C)C(=O)CC[C@@H]32)C1	TMEM97	ligand displacement, radioligand	–	19.3
